TDP2 inh – TDP2 (human) inhibition, absorbance primary screen; recombinant TDP2, T5PNP hydrolysis, p-nitrophenol absorbance 415 nm; inhibition, % at 12.8 µM; 0.34% of 370,000 active; AID 720702;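 active = inhibition above the mean of all tested compounds plus 3 SD, set per campaign, cut at about 25% in these data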;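 note: 0% = DMSO with enzyme and 100% = buffer with substrate but no TDP2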
Target sequence (O95551 whole entry, looked up): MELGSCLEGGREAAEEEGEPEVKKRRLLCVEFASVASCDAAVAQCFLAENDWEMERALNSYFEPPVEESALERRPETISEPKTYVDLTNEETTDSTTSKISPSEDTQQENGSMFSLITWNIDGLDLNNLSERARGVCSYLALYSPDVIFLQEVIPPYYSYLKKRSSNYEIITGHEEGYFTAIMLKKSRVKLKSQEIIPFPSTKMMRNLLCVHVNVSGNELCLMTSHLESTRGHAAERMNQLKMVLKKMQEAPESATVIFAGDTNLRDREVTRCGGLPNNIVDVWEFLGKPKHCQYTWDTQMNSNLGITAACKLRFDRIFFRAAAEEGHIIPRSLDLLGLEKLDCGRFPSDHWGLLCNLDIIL
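Assay system: Recombinant human TDP2 | Quantity: 120 nM TDP2 per well | Incubation: 2 h at 37 °C | Signal: Epi absorbance | Evaluation: Percent inhibition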
PRMT1 inh – inhibitors of human PRMT1; Q99873; recombinant PRMT1, activity-based probe fluorescence polarization; inhibition, % at 2.79 µM; 1.3% of 370,000 active; AID 652257;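 active = inhibition above about 21% made by adding two undisclosed values, limit read from the data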
PAD4 inh – inhibitors of human PAD4; 0.41% of 330,000 active; inhibition, % at 6.36 µM; recombinant PAD4, RCA probe fluorescence polarization; AID 485272; Q9UM07;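 active = percent inhibition above a cutoff equal to the mean of all tested compounds plus 3 SD, cut at about 15% in these data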;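 note: 0% = PAD4 with RCA probe and DMSO and 100% = probe without PAD4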
GSTO1 counter – blocks human GSTO1 in RBBP9 counter-screen; P78417; recombinant GSTO1, activity-based probe fluorescence polarization; inhibition, % at 5.96 µM; 1.1% of 300,000 active; AID 1974;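 active = inhibition above the campaign mean inhibition plus 3 SD, cut at about 35% in these data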;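 note: 0% = GSTO1-1 with DMSO and 100% = wells lacking GSTO1-1 enzyme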
Target sequence (P78417 whole entry, looked up): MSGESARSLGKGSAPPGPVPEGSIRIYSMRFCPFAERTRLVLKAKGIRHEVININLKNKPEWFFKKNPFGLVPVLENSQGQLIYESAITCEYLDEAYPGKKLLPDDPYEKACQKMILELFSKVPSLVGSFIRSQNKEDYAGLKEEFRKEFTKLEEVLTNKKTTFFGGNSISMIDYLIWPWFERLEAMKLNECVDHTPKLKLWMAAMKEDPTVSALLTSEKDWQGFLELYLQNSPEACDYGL
Apaf-1 inh – blocks human Apaf-1 apoptosome activity; inhibition, % at 20 µM; reconstituted apoptosome caspase-3 activity, DEVD-Rh110 fluorescence; 0.71% of 330,000 active; O14727; active = inhibition of at least 40% at 20 µM;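 note: plate controls were DMSO wells for no effect and DEVD-CHO caspase inhibitor wells for full effect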
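Material: reconstituted apoptosome with Apaf-1, cytochrome c, caspase-9, procaspase-3, dATP / Buffer or medium: pH 7.5 Hepes buffer with CHAPS, BSA, DTT / Also added: cytochrome c with DEVD-Rh110 / Schedule: compound with Apaf-1, dATP, procaspase-3 30 min, then 50 min reaction, room temperature / Technique: rhodamine 110 fluorescence at Ex 480/Em 540 nm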
* marks the source's active call; other numbers are inactive results; x = no result shown. Only some compounds are listed: those with a hit (about 2.6% of all), similar ones and a draw of the others.

SMILES | TDP2 inh | PRMT1 inh | PAD4 inh | GSTO1 counter | Apaf-1 inh
CC(C)(C)NC(=O)C1C(c2ccc(C(F)(F)F)cc2)=Nc2ccccc2N1C(=O)c1cccc(C(F)(F)F)c1 (stereo unspecified) | 2 | 4 | x | x | x
Cc1cc(NC(=O)CSc2nnc(COc3ccccc3)n2Cc2ccco2)no1 | 1 | -2 | 2 | -3 | -6
O=C(COC(=O)c1cccnc1)c1ccc(Cl)cc1 | 7 | -1 | 0 | 21 | -23
O=C(CCl)N(c1ccccc1)C1CCCCC1 | -8 | 5 | 2 | 67* | 6
CC(C)C1=Nc2cccc3cccc(c23)N1 | 1 | 9 | 0 | 16 | 9
CCOC(=O)[C@]12CCCC=C1N(CCCOC)C(=O)[C@@H]2CC(=O)NCc1ccc(OC)c(OC)c1 | 4 | 2 | x | x | x
COc1ccc(CCN2C(=O)COc3ccccc3C2C(=O)Nc2c(C)cccc2C)cc1OC (stereo unspecified) | 2 | -6 | x | x | x
O=C(CSc1n[nH]c(Cc2ccccc2)n1)Nc1ccccc1Br | 7 | 24* | 1 | -4 | 5
COC(=O)[C@]1(C)N[C@H](c2ccc(-c3ccc(Cl)c(Cl)c3)c(OC)c2)[C@@H]2C(=O)N(C)C(=O)[C@@H]21 | 6 | 0 | 0 | 4 | 21
O=C(COC(=O)COc1ccc(Cl)cc1Cl)Nc1cccnc1Cl | 7 | 3 | 6 | 35* | 7
COC(=O)c1cnc2ccccc2n1 | -9 | -1 | -3 | -1 | -4
CC/C(=N\NC(=O)C(N)=O)c1ccccc1O | -21 | -2 | -1 | -3 | 1
C=CC(=O)Nc1ccc(CN2C(=O)N(c3c(Cl)c(OC)cc(OC)c3Cl)Cc3cnc(NCCCCN(CC)CC)nc32)cc1 | x | x | -3 | x | 63*
CC1(C)CC(Nc2ccc(Nc3ccccc3)cc2)CC(C)(C)N1 | 10 | 23* | x | x | x
O=C(O)CCCCCn1c(SCC(=O)c2ccc(O)c(O)c2)nc2ccsc2c1=O | -5 | 24* | -3 | 15 | 17
Cc1ccc(N2C(=O)CS/C2=C(\C(Cl)=C(Cl)Cl)[N+](=O)[O-])cc1 | -7 | 8 | -20 | 54* | -12
CC1=C(C)/C(=N\OS(=O)(=O)c2ccccc2)C=CC1=O | x | x | 2 | 35* | 0
CC(C)N(CC(=O)Nc1ccc(Cl)cc1C(F)(F)F)C(=O)CCl | 8 | 2 | 0 | 66* | -12
Fc1ccc(NC(=S)Nc2cccc3ccccc23)cc1F | -4 | 2 | 1 | 8 | 81*
Cc1ccc(SCc2cc(=O)n3[nH]c(C)nc3n2)cc1 | 9 | 2 | -7 | 0 | -17
COc1ccc2c(c1)CNC2CS(=O)(=O)NC1CCCC1 (stereo unspecified) | -3 | 7 | x | x | x
CCCCc1c(O)nc(SCCN(C)C)n(-c2ccccc2)c1=O | 2 | 24* | 2 | 2 | 11
O=C(Nc1ccc(S(=O)(=O)Nc2ncccn2)cc1)C1=COCCO1 | -6 | 22* | 3 | -3 | 2
CCN1/C(=C/c2ccc3cc(C)ccc3[n+]2C)Sc2ccc3sccc3c21 | 2 | -1 | x | x | x
CON=C(C(=O)NC1C(=O)N2C(C(=O)O)=C(CSc3nc(=O)c(=O)[nH]n3C)CSC12)c1csc(N)n1 (stereo unspecified) | -1 | 21* | x | x | x
SMILES | TDP2 inh | PRMT1 inh | PAD4 inh | GSTO1 counter | Apaf-1 inh
CS(=O)(=O)c1ccc(C(=O)NNC(=O)c2cc(-c3ccccc3)n[nH]2)cc1 | 11 | 24* | 4 | x | -8
Cc1cccc(Cc2c(C)nc3c(C(=O)N4CCN(Cc5ccc6c(c5)OCO6)CC4)cnn3c2C)c1 | -10 | 1 | 0 | 35* | 16
CCOc1ccccc1NC(=O)C1C2C=CC(O2)C1C(=O)O (stereo unspecified) | 7 | 23* | -6 | 11 | 1
CC(C)[C@H](NC(=O)c1ccccc1)C(=O)OCC(=O)c1ccc(S(=O)(=O)N2CCCCC2)cc1 | 1 | -3 | -1 | 37* | 5
c1ccc(-c2oc3ncnc(NCCCn4ccnc4)c3c2-c2ccccc2)cc1 | x | x | -2 | 37* | 31
O=C(COc1ccccc1)Nc1nc(-c2cccnc2)cs1 | 3 | 7 | -4 | x | -9
O=C1c2c([N+](=O)[O-])cc([N+](=O)[O-])cc2S(=O)N1Cc1ccccc1 (stereo unspecified) | -1 | 21* | -7 | -4 | 6
Cc1cc(C)nc(N2CCC(C(=O)N(C)CCc3ccccn3)CC2)n1 | -3 | -9 | x | x | x
CC(=O)Nc1ccc(S(=O)(=O)NNc2cccc(C)c2)cc1 | 9 | 23* | 9 | 13 | 2
O=C(Nc1cccc(Br)c1)OC1CC2CC1[C@H]1CCCCN1[C@H]2Cc1ccccc1 (stereo partly specified) | 0 | -3 | x | x | x
O=C(NN1C(=O)/C(=C/C=C/c2ccccc2)SC1=S)c1ccncc1 | -13 | 6 | -42 | -5 | 9
Cc1cccc(N2CCN(Cc3cn(C)nc3-c3ccccc3F)CC2)n1 | 3 | -1 | 2 | 0 | 0
CCOc1ccccc1-n1c(=S)sc2c(=O)n(-c3ccccc3)c(=S)[nH]c21 | 13 | 78* | 2 | -5 | -1
CN(CC(=O)NC(=O)NCc1ccccc1)CC(=O)Nc1ccc(Cl)c(C(F)(F)F)c1 | 6 | -1 | 1 | 2 | 38
NS(=O)(=O)c1ccc(CNC(=O)CSc2nc3ccc(Cl)cc3[nH]2)cc1 | 5 | -2 | -2 | -9 | 2
O=C1C(Cl)=C(N2CCCC2)C(=O)N1c1ccc(F)cc1 | 8 | 10 | 3 | 35* | -8
Cc1c(OCC(F)(F)F)ccnc1CS(=O)c1nc2ccccc2[nH]1 (stereo unspecified) | -5 | 28* | 3 | 5 | 2
N#Cc1c(N)n(CCNC(=O)c2ccccc2)c2nc3ccccc3nc12 | -2 | -1 | 1 | 0 | -15
CCOc1cc(CNc2ccc(N3CCOCC3)cc2)cc(Br)c1OCC | 16 | 2 | 6 | 4 | 8
Cc1ccc(S(=O)(=O)NN2C(=O)/C(=C/c3cccs3)SC2=S)cc1 | -3 | -1 | -9 | 37* | 10
CS(=O)(=O)c1ccc(OC[C@@H](O)CN2CCC(C(O)(c3ccccc3)c3ccccc3)CC2)cc1 | -5 | 2 | x | x | x
O=C(COC(=O)Cc1cccs1)Nc1ccc(OC(F)(F)F)cc1 | 2 | 78* | -2 | -6 | 4
CCOc1ccc(NS(=O)(=O)c2ccc3c(c2)oc(=O)n3C)cc1 | 9 | 0 | -1 | 36* | 12
O=C(OC1CC2CC1[C@H]1CCCCN1C2=O)N1CCN(C(=O)c2ccccc2)CC1 (stereo partly specified) | -2 | 0 | x | x | x
CN(C)c1ccc(NS(=O)(=O)c2ccc(Cl)cc2)cc1 | -18 | 23* | 1 | 10 | 9
COc1ccc(/C=C2/Sc3ccc(C(=O)NCCN4CCCCCC4)cc3NC2=O)cc1 | -7 | -1 | -1 | -41 | 49*

High-throughput results (PubChem BioAssay)
